We go through 33 compounds from ChEMBL document CHEMBL1141218, “Further structure-activity relationship studies of piperidine-based monoamine transporter inhibitors: effects of piperidine ring stereochemistry on potency. Identification of norepinephrine transporter selective ligands and broad-spectrum transporter inhibitors” (J Med Chem, 2005).

Structures are written as SMILES.

The target in experiment [1] is Norepinephrine transporter (Rattus norvegicus, UniProt Q9WTR4). Nature of the experiment: Ability to inhibit [3H]NE uptake through NET in rat synaptosomes. It counts as subcellular, Brain. Put shortly: (§1)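 Uptake inhibition values given as Ki. Each experiment tested six drug concentrations in triplicate, with two to four independent experiments per compound. Values are means ± SEM.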
Chain of Norepinephrine transporter (Q9WTR4 whole entry): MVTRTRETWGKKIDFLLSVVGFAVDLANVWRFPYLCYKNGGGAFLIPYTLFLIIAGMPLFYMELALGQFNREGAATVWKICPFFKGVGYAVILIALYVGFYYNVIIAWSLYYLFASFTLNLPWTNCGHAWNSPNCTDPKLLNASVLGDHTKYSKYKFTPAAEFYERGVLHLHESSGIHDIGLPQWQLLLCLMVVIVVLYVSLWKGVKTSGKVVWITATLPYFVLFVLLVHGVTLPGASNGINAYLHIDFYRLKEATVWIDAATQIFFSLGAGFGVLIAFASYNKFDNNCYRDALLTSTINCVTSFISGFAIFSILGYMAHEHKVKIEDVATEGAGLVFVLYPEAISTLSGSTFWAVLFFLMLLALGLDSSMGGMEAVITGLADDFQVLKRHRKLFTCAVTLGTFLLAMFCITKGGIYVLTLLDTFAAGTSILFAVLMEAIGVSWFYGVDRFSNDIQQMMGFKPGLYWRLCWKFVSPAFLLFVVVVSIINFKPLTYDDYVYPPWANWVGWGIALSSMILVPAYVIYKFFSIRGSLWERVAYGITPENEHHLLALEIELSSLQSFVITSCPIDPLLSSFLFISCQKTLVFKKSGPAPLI

The target in experiment [2] is Monoamine transporters; serotonin & dopamine (Rattus norvegicus) (UniProt P31652+P23977). Nature of the experiment: Selectivity towards rat SERT over DAT. The class given is protein assay.
Chain of Monoamine transporters; serotonin & dopamine (Rattus norvegicus) (P23977 whole entry, looked up): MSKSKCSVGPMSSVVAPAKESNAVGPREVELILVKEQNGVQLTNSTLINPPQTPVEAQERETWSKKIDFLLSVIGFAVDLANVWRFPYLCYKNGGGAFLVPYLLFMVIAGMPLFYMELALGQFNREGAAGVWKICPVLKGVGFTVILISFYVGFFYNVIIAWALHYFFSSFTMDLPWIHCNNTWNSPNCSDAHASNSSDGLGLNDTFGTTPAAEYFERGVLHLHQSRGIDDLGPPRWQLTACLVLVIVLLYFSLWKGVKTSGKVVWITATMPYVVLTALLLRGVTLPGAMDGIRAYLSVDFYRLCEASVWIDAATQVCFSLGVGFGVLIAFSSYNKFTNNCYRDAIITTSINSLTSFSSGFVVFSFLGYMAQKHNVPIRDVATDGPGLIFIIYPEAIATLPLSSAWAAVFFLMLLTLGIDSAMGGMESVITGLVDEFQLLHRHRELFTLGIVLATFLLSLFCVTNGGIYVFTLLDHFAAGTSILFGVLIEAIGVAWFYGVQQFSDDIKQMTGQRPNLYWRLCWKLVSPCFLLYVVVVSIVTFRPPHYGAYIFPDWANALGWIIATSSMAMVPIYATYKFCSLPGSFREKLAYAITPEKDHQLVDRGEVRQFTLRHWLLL
Chain of Monoamine transporters; serotonin & dopamine (Rattus norvegicus) (P31652 whole entry, looked up): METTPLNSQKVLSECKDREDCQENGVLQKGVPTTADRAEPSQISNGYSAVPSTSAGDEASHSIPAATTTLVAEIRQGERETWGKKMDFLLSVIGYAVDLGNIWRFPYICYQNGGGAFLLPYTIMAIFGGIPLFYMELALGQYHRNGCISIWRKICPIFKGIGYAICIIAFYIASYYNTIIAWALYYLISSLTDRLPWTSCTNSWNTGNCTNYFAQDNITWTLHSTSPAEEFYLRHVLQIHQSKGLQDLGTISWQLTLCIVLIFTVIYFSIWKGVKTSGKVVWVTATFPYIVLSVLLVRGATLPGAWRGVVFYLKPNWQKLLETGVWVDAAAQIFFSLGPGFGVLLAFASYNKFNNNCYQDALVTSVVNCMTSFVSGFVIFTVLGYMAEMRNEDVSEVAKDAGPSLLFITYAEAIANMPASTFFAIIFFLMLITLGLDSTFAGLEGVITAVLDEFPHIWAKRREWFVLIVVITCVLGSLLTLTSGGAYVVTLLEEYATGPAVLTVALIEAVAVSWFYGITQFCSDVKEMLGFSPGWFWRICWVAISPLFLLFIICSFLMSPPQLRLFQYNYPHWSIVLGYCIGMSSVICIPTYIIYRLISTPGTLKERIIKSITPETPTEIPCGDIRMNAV
Experiment [3] concerns the target Sodium-dependent serotonin transporter (Rattus norvegicus, UniProt P31652). Put plainly: Ability to inhibit [3H]5-HT uptake through SERT in rat synaptosomes. The class given is subcellular, Brain. Put shortly: as §1
For experiment [4], the target named is Sodium-dependent dopamine transporter (Rattus norvegicus, UniProt P23977). Nature of the experiment: Ability to inhibit [3H]DA uptake through DAT in rat synaptosomes. It counts as subcellular, Brain. Put shortly: as §1
Chain of Sodium-dependent dopamine transporter (P23977 whole entry): as the sequence (P23977 whole entry, looked up) above

Chain of Sodium-dependent serotonin transporter (P31652 whole entry): as the sequence (P31652 whole entry, looked up) above

Usually Ki stands for the equilibrium dissociation constant of an inhibitor or competing ligand from its target. Regarding `CC(=O)OCCSC[C@@H]1CN(C)CC[C@H]1c1ccc(Cl)cc1`, the Ki is 52 nM in experiment [1], 130 nM in experiment [3] and 536 nM in experiment [4]. The Ratio Ki in experiment [2] was found to be 0.24.
As to `CN1CC[C@@H](c2ccc(Cl)cc2)[C@H](CSCCO)C1`, the Ki in experiment [1] came to 123 nM; in experiment [3], 129 nM; in experiment [4], 185 nM. For the same compound, in experiment [2], the Ratio Ki worked out at 0.69.
Consider `COC(=O)CSC[C@@H]1CN(C)CC[C@H]1c1ccc(Cl)cc1`, for which the inhibition constant (Ki) in experiment [1] was 57 nM; in experiment [3], 69 nM; in experiment [4] it was 2620 nM. The Ratio Ki in experiment [2] was 0.03.
The corresponding values for `CN1CC[C@@H](c2ccc(Cl)cc2)[C@@H](CSCCOC(=O)c2ccccc2)C1` are 143 nM, 270 nM, 1470 nM and 0.18.
The like results for `CN1CC[C@@H](c2ccc(Cl)cc2)[C@@H](CSCC(=O)N(C)C)C1` were, in that order, 47 nM, 173 nM, 176 nM and 0.98.
The corresponding values for `CN1CC[C@H](c2ccc(Cl)cc2)[C@H](CSCCO)C1` are 26 nM, 185 nM, 37 nM and 5.
As for `CN1CC[C@@H](c2ccc(Cl)cc2)[C@H](CSCC(=O)NCCc2ccccc2)C1`, the Ki worked out at 178 nM in experiment [1], 68 nM in experiment [3] and 23 nM in experiment [4]. The Ratio Ki in experiment [2] turned out to be 2.97.
The like results for `COC(=O)[C@H]1CN(C)CC[C@H]1c1ccc(Cl)cc1` were, in that order, 415 nM, 56 nM, 1560 nM and 0.04.
As to `CN1CC[C@@H](c2ccc(Cl)cc2)[C@@H](CSCCO)C1`, the Ki in experiment [1] was > 3000 nM; in experiment [3] it was 305 nM; in experiment [4], 160 nM. Besides, the Ratio Ki in experiment [2] came to 1.91.
The like results for `CN1CC[C@@H](c2ccc(Cl)cc2)[C@@H](CSCC(=O)Nc2ccccc2)C1` were, in that order, 1060 nM, 91 nM, 80 nM and 1.13.
For the compound `CN1CC[C@@H](c2ccc(Cl)cc2)[C@@H](CSCC(=O)Nc2cccc3ccccc23)C1`, the inhibition constant Ki is 101 nM in experiment [1], 108 nM in experiment [3] and 102 nM in experiment [4]. The Ratio Ki in experiment [2] turned out to be 1.06.
The like results for `CN1CC[C@@H](c2ccc(Cl)cc2)[C@@H](CSCC(=O)NCCc2ccccc2)C1` were, in that order, 100 nM, 121 nM, 112 nM and 1.08.
Regarding `CNC(=O)CSC[C@@H]1CN(C)CC[C@@H]1c1ccc(Cl)cc1`, the results for the Ki in experiment [3] and in experiment [4] were 347 nM and 311 nM, respectively.
The like results for `CNC(=O)CSC[C@@H]1CN(C)CC[C@H]1c1ccc(Cl)cc1` were, in that order, 116 nM and 164 nM.
On to `CN1CC[C@H](c2ccc(Cl)cc2)[C@H](CSCC(=O)N2CCCCC2)C1`, for which the Ki came out at 13 nM in experiment [1], 42 nM in experiment [3] and 34 nM in experiment [4]. For the same compound, the Ratio Ki in experiment [2] was found to be 1.22.
As for `CC(C)NC(=O)CSC[C@@H]1CN(C)CC[C@@H]1c1ccc(Cl)cc1`, the Ki in experiment [1] was found to be 16 nM; in experiment [3] it was 154 nM; in experiment [4], 13 nM. The Ratio Ki in experiment [2] was found to be 11.5.
In the case of `CNC(=O)CSC[C@H]1CN(C)CC[C@H]1c1ccc(Cl)cc1`, the Ki was 1770 nM in experiment [3] and 215 nM in experiment [4].
For the compound `CN1CC[C@@H](c2ccc(Cl)cc2)[C@@H](CSCC(=O)N2CCCCC2)C1`, the Ki in experiment [1] was 134 nM; in experiment [3], 572 nM; in experiment [4], > 3000 nM. For the same compound, the Ratio Ki in experiment [2] was < 0.19.
For the compound `COC(=O)CSC[C@H]1CN(C)CC[C@H]1c1ccc(Cl)cc1`, the Ki in experiment [1] was determined as 98 nM; in experiment [3] it was 403 nM; in experiment [4], 598 nM. In addition, the Ratio Ki in experiment [2] amounted to 0.67.
The like results for `COC(=O)CSC[C@@H]1CN(C)CC[C@@H]1c1ccc(Cl)cc1` were, in that order, 22 nM, 182 nM, 38 nM and 4.88.
The corresponding values for `CC(C)NC(=O)CSC[C@@H]1CN(C)CC[C@H]1c1ccc(Cl)cc1` are 67 nM, 138 nM, 663 nM and 0.21.
The like results for `CN1CC[C@@H](c2ccc(Cl)cc2)[C@H](CSCC(=O)NCc2ccccc2)C1` were, in that order, 32 nM, 753 nM, 1570 nM and 0.48.
On to `CC(=O)OCCSC[C@H]1CN(C)CC[C@H]1c1ccc(Cl)cc1`, for which the Ki amounted to 610 nM in experiment [1], 125 nM in experiment [3] and 177 nM in experiment [4]. The Ratio Ki in experiment [2] stood at 0.71.
The like results for `CN1CC[C@H](c2ccc(Cl)cc2)[C@H](CSCC(N)=O)C1` were, in that order, 69 nM, 21 nM, 54 nM and 0.39.
As to `CC(=O)OCCSC[C@@H]1CN(C)CC[C@@H]1c1ccc(Cl)cc1`, the Ki in experiment [1] amounted to 30 nM; in experiment [3], 469 nM; in experiment [4] it was 46 nM. Moreover, the Ratio Ki in experiment [2] amounted to 10.1.
The corresponding values for `CN1CC[C@@H](c2ccc(Cl)cc2)[C@@H](CSCC(=O)NCc2ccccc2)C1` are 54 nM, 22 nM, 302 nM and 0.07.
With `CN1CC[C@H](c2ccc(Cl)cc2)[C@H](CSCC(=O)N(C)C)C1`, the Ki was 63 nM in experiment [1], 8.8 nM in experiment [3] and 17 nM in experiment [4]. The Ratio Ki in experiment [2] was found to be 0.53.
Consider `CN1CC[C@@H](c2ccc(Cl)cc2)[C@H](CSCC(=O)N(C)C)C1`, for which the Ki in experiment [1] is 218 nM; in experiment [3], 186 nM; in experiment [4] it was > 3000 nM. Further, the Ratio Ki in experiment [2] is < 0.06.
The corresponding values for `CN1CC[C@@H](c2ccc(Cl)cc2)[C@H](CSCC(N)=O)C1` are 53 nM, 545 nM, 1100 nM and 0.49.
The corresponding values for `CN1CC[C@H](c2ccc(Cl)cc2)[C@H](CSCC(=O)NCc2ccccc2)C1` are 85 nM, 23 nM, 3.9 nM and 5.81.
On to `CN1CC[C@@H](c2ccc(Cl)cc2)[C@H](CSCC(=O)N2CCCCC2)C1`, for which the inhibitory constant (Ki) in experiment [1] was 82 nM; in experiment [3], 190 nM; in experiment [4], > 3000 nM. In experiment [2], the Ratio Ki was < 0.06.
The corresponding values for `CC(C)NC(=O)CSC[C@H]1CN(C)CC[C@H]1c1ccc(Cl)cc1` are 11 nM, 36 nM, 142 nM and 0.25.
The corresponding values for `CN1CC[C@@H](c2ccc(Cl)cc2)[C@H](CSCCOC(=O)c2ccccc2)C1` are 56 nM, 71 nM, 378 nM and 0.19.
